According to the EternaBench riboswitch data:

Tested on: MS2 coat protein
Experiment: apparent Kd, MS2 coat protein; higher = weaker binding; RNA-MaP array; FMN 200 µM where present
How it was run: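 Binding was read on Illumina sequencing-chip clusters where stalled E. coli RNA polymerase had transcribed each design. A titration of SNAP-549-labelled MS2 coat protein began at 0.7 or 1.5 nM and doubled to 3 µM, once without ligand and once with constant ligand, in 100 mM Tris-HCl pH 7.5, 80 mM KCl, 4 mM MgCl2, BSA, DTT, yeast tRNA and Tween-20. The apparent Kd is the median of filtered per-cluster binding-curve fits, based on green signal normalised to red-channel RNA signal and control-cluster median Fmax.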

[1] = designed as: ON switch for flavin mononucleotide, no ligand
[2] = ligand present: flavin mononucleotide, designed as: ON switch for flavin mononucleotide
[3] = designed as: OFF switch for flavin mononucleotide, no ligand
[4] = ligand present: flavin mononucleotide, designed as: OFF switch for flavin mononucleotide

For “AUUUAUGGCCAGAAGGACAUGAGGAUCACCCAUGUAGGAUAUGGACGAUUUUGCCCGGCGGUUCGUUUAGGAAGCACCGGUGGU”, the “apparent Kd” value [1] was 11.5 nM and the “apparent Kd” value [2] was 7.11 nM.

For “AUUUAACAUGAGGAUCACCCAUGUGAGGAUAUGUCCAUAUUCGGCAAAUCGGAUAUGGACAGAAGGCACACCGG”, the “apparent Kd” value [3] was 105 nM and the “apparent Kd” value [4] was 194 nM.

With “UGUCACCGUGCAGGAUAUGCCUGCACGUCGCGGGCAGAAGGGCACAUGAGGAUCACCCAUGUAGAGCUGGGCUCGUCAAGGGAG” the “apparent Kd” value [3] was 9.05 nM and the “apparent Kd” value [4] was 9.85 nM.

In the case of “CCUCAACAGUAGGAUAUCAUAUAACUAUUGUGAUGAGAAGGACUGACAUGAGGAUCACCCAUGUUAACGUGAUA”, the “apparent Kd” value [3] is reported as 18 nM and the “apparent Kd” value [4] is reported as 24.9 nM.

“GAUAAACAUGAGGAUCACCCAUGUCAGGAUAUGCGCUAGCUAGCUAGCUAGCUAGCUAGCAGAAGGGACACUAC” was tested, and the “apparent Kd” value [3] was 19.5 nM and the “apparent Kd” value [4] was 35 nM.

“GAGAUGUGAGGAUAUCUAGACCGCGAAAGAGCCGCGGUCCGAGAGAAGGCACAUGAGGAUCACCCAUGUGAUGA” was tested, and the “apparent Kd” value [3] was 46.9 nM and the “apparent Kd” value [4] was 119 nM.

For “GGAUAGGACAGAGGAUAUUCGUGCUAGAGAUACUAGCAAAAUUUCCUCACAUGAGGAUCACCCAUGUAGAAGGCUGUCCUAUCG”, the “apparent Kd” value [3] was 5.37 nM and the “apparent Kd” value [4] was 10.3 nM.

For “ACAUGAGGAUCACCCAUGUGAAAAGAAUGGCUGACACAGAGAUAGGAUAUAUGUGCAUAUCUAACGUAGAAGGGUCAUGACUGG”, the “apparent Kd” value [3] was 33.3 nM and the “apparent Kd” value [4] was 36.4 nM.

In the case of “AUAAUGUAAGGAUAUCAGUCGACUAGCCUCGGCUAGUCGACUGAGAAGGUACAUGAGGAUCACCCAUGUGUUCC”, the “apparent Kd” value [3] is reported as 140 nM and the “apparent Kd” value [4] is reported as 766 nM.

“AGCUAAAACGAAGGAUAUACUGACAUGAGGAUCACCCAUGUCUACAUGAUUUAUUGUGAUCACAUGUAGAAGGUCGUACUAACA” was tested, and the “apparent Kd” value [1] was 74.4 nM and the “apparent Kd” value [2] was 27.7 nM.

In the case of “ACAUGAGGAUCACCCAUGUUAAACGAGGAUAUUUGACUGCACAUGAGGUUCACCCAUGUUCUGCCGAAGAAGGUGUAAAUAAUU”, the “apparent Kd” value [1] is reported as 39.2 nM and the “apparent Kd” value [2] is reported as 31.2 nM.

For “UGCAUGUUAGGAUAUGUUGUUGCGGGCGUACGCUCUCGACCACAGAAGGAACAUGAGGAUCACCCAUGUACCUC”, the “apparent Kd” value [3] was 20.3 nM and the “apparent Kd” value [4] was 88.8 nM.

For “UAUAUGUCAGGAUAUCGAUUGGAGCGGAAUUUAGCUUUGGUCGAGAAGGGACAUGAGGAUCACCCAUGUUCAAC”, the “apparent Kd” value [3] was 19.8 nM and the “apparent Kd” value [4] was 37.8 nM.

For “AGUCGGAGCAGAGGAUAUAUACAUGAGGAUCACCCAUGUAAAUGAGUAAGCUGGAAACAGCAAGUAUAGAAGGCUGCUCCGACA”, the “apparent Kd” value [3] was 18.2 nM and the “apparent Kd” value [4] was 35.1 nM.

“GUCAGCUCGUGAGGAUAUACAACACUGCUUCGGCAGUGUAUUAAGAUCACAUGAGGAUCACCCAUGUAGAAGGGACGAGCUGAU” was tested, and the “apparent Kd” value [3] was 11.8 nM and the “apparent Kd” value [4] was 20.7 nM.

“AAAAAACAUGAGGAUCACCCAUGUAAAAAAAUGGGAGGAUAUACAAAAACGAAAGUCAAAGUAGAAGGCCUGAAAA” was tested, and the “apparent Kd” value [1] was 119 nM and the “apparent Kd” value [2] was 25.6 nM.

“AAUAUAAAGAGCUGGUAACUCAAAACAUGAGGAUCACCCAUGUAGGAUAUCAGCACGAUAAGUGCUGAGAAGGACAUCCAGCUC” was tested, and the “apparent Kd” value [3] was 16.5 nM and the “apparent Kd” value [4] was 17.2 nM.

In the case of “GGGUACAUCGGAGGAUAUCAUGUAAAUACAUGAGGAUCACCCAUGUCGAUGGAGACAUCGAAGAUUGAGAAGGCCGAUGUACCG”, the “apparent Kd” value [1] is reported as 16.8 nM and the “apparent Kd” value [2] is reported as 5.6 nM.

For “ACAAAUUAGUGAGGAUAUGCUUAAUUUAUAACUGCAGAAGGCACAUACCUCAAGACAUGAGGAUCACCCAUGUGGAAUAUAGAU”, the “apparent Kd” value [3] was 25.4 nM and the “apparent Kd” value [4] was 62.8 nM.

“GGGUGCUCACCGCCUUAACAUGAGGAUCACCCAUGUGGAGUGCAGGAUAUACGUUUCUAUCAUACGUAGAAGGGCACCGCGCAG” was tested, and the “apparent Kd” value [3] was 5.59 nM and the “apparent Kd” value [4] was 5.03 nM.

“CGUUAUUCAGGAUAUGGCGUGUUAUACAUGAGGAUCACCCAUGUAGAUCCUGGUUAGGCCUCAGAAGGGAAUGUUC” was tested, and the “apparent Kd” value [3] was 43.7 nM and the “apparent Kd” value [4] was 37.8 nM.

For “AAAUAAAGCAGUGUAUUAAGAUAACAUGAGGAUCACCCAUGUAGAAGGCUCGAGCAAAAUGCUCGAGAGGAUAUACAACACUGC”, the “apparent Kd” value [3] was 5.04 nM and the “apparent Kd” value [4] was 9.55 nM.

In the case of “UCGGGCAACCGAAAUAGGACGGCUGAGGAUAUGACAUGAGGAUCACCCAUGUACAGGGCCACAGGUCAGAAGGCAGCCUUUUGG”, the “apparent Kd” value [3] is reported as 161 nM and the “apparent Kd” value [4] is reported as 36.5 nM.

In the case of “CUGGAUCACGCAGGAUAUUACAUGAGGAUCACCCAUGUCAGGACUGCAAUAUCGUCUCCUCGUUGUGAGAAGGGCGGAAUCAUU”, the “apparent Kd” value [3] is reported as 14.6 nM and the “apparent Kd” value [4] is reported as 26.3 nM.

In the case of “UAUAUAUAGUAAGGAUAUGUAUAUAUUUUACAAACAGAAGGUACUGACAUGAGGAUCACCCAUGUUUUAGUGUGGGCAUGUAGA”, the “apparent Kd” value [3] is reported as 57.8 nM and the “apparent Kd” value [4] is reported as 60 nM.

In the case of “GUUUGACAUGAGGAUCACCCAUGUGAGGAUAUCGGCUGGUACGUGUUGGCUGGCAUCUCGAGAAGGCACAUAGG”, the “apparent Kd” value [3] is reported as 134 nM and the “apparent Kd” value [4] is reported as 60.5 nM.

With “GUAGCUAUCGGAGGAUAUUCAUACUGGAAACGGACAUGAGGAUCACCCAUGUGGCGAAAGCCUUGGGAGAAGGCCGAUCGCUAC” the “apparent Kd” value [1] was 123 nM and the “apparent Kd” value [2] was 8.13 nM.

With “GUGUCGGGAGGAUAUGCGUGGAUUGUUCUCGUAUGGUGUCUACAUGAGGAUCACCCAUGUAGAAGGUCUGGCGC” the “apparent Kd” value [3] was 20.8 nM and the “apparent Kd” value [4] was 61.1 nM.

With “UAGUAUAAGGGCAUUAAACAUGAGGAUCACCCAUGUACGUUAGAGGAUAUGCAUUUCAGUUGAGAGUAGAAGGUUAGAGAAGGG” the “apparent Kd” value [3] was 45.1 nM and the “apparent Kd” value [4] was 47.4 nM.

In the case of “AAUGUUGGAGGAUAUACGCGAGUGCUCAGUUGGCCCGGUCGACAUGAGGAUCACCCAUGUAGAAGGCCGACGCU”, the “apparent Kd” value [3] is reported as 14.4 nM and the “apparent Kd” value [4] is reported as 16.9 nM.

With “UAAGCCGGGUCUGCAUGAGCUUACAUGAGGAUCACCCAUGUAAGAAGGGACGCUACGUUAAAGUGUCAGGAUAUUGCGAACGGG” the “apparent Kd” value [3] was 5.26 nM and the “apparent Kd” value [4] was 5.73 nM.

For “ACUGGGCGCCAACCCAUGUCUAUGGAGGAUAUUACUGCCGGUAUCUCACAUGAGGAUCACCCAUGUAAGAAGGCCAUAAGCACA”, the “apparent Kd” value [3] was 34.3 nM and the “apparent Kd” value [4] was 176 nM.

With “CGAUCGGAAGGAUAUACACCUCACGUCAAACGGACAACCGGACAUGAGGAUCACCCAUGUAGAAGGUCCAAAAU” the “apparent Kd” value [3] was 72.6 nM and the “apparent Kd” value [4] was 238 nM.

With “CAAUUGGCACAGAAGGGUGACAUGAGGAUCACCCAUGUAGCGUGGCACUCAGGAGAAGCCACGCCACAGGAUAUGUGCCGGCAC” the “apparent Kd” value [1] was 73.6 nM and the “apparent Kd” value [2] was 37.1 nM.

“AGUCGGAGCAGAGGAUAUUACAUGAGGAUCACCCAUGUAAUAAGAUCAAGCUGGAAACAGCAAUGUAAGAAGGCUGCUCCGACA” was tested, and the “apparent Kd” value [3] was 16.3 nM and the “apparent Kd” value [4] was 45.6 nM.

“UUUGGGUCAGGAUAUUGUUAGUUUAGUUGUUUGUAUUAGUUCGAGAAGGGACAUGAGGAUCACCCAUGUGGUAA” was tested, and the “apparent Kd” value [3] was 94.9 nM and the “apparent Kd” value [4] was 69.9 nM.
